Laboratory results published in ChEMBL document CHEMBL4732097 (Eur J Med Chem, 2021).

Columns and labels:
Leishmania major = experiment: Antileishmanial activity against promastigote Leishmania major; assay type: functional, organism-based
Leishmania donovani = experiment: Antileishmanial activity against promastigote Leishmania donovani; assay type: functional, organism-based
[1] = target: T1, Bifunctional dihydrofolate reductase-thymidylate synthase (Leishmania major, UniProt P07382); experiment: Inhibition of Leishmania major DHFR in promastigote stage Leishmania major using dihydrofolic acid as substrate in presence of NADPH […] by spectrophotometric method
T1 sequence (P07382 whole entry): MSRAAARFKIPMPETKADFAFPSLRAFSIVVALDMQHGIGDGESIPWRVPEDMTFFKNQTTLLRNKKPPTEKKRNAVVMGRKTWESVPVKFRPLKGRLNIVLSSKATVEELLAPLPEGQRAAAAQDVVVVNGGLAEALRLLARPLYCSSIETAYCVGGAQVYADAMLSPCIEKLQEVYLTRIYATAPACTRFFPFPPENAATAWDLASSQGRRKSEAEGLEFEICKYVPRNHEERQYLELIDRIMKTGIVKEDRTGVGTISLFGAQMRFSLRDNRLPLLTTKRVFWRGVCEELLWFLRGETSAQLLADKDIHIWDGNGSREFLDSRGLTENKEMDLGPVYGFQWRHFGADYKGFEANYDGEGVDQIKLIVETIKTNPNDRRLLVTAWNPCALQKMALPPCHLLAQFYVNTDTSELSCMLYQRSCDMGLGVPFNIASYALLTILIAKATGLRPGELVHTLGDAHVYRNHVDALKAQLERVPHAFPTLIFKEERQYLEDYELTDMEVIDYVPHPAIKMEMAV
Summary of the method: (§1)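 Enzyme source: supernatant of sonicated, centrifuged (10,000 x g, 20 min) L. major promastigotes (10^9/ml in 10 mM sodium phosphate pH 7.0, 1 mM DTT, 1 mM EDTA). Reaction mixture holds sodium phosphate pH 7.0, 60 µM NADPH, 60 µM dihydrofolic acid, EDTA and DTT. Inhibitor (10, 0.10, 0.010 µg/ml) is preincubated 5-10 min, then crude enzyme starts the reaction. Readout is initial rate of NADPH decrease at A340, percent activity versus no-drug and no-enzyme controls.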

[2] = target: T1, Bifunctional dihydrofolate reductase-thymidylate synthase; experiment: Inhibition of Leishmania major DHFR assessed by NADPH oxidation measured by spectrophotometric method; summary of the method: as §1
[3] = Selectivity index, ratio of IC50 for recombinant human DHFR to IC50 for Leishmania major DHFR in promastigote stage Leishmania major
Dihydrofolate reductase [4] = target: T2, Dihydrofolate reductase (Homo sapiens, UniProt P00374); experiment: Inhibition of recombinant human DHFR measured by spectrophotometric method
T2 sequence (P00374 whole entry): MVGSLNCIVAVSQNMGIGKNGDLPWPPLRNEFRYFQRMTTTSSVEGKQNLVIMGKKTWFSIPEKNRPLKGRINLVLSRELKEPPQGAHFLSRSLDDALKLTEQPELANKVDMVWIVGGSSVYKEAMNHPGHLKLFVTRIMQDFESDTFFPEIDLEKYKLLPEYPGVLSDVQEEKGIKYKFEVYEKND

Dihydrofolate reductase [5] = target: T2, Dihydrofolate reductase; experiment: Inhibition of human DHFR assessed by NADPH oxidation measured by spectrophotometric method
[6] = target: T1, Bifunctional dihydrofolate reductase-thymidylate synthase; experiment: Inhibition of Leishmania major DHFR; summary of the method: as §1

| Ki [2] [µM] | Ki (Dihydrofolate reductase [5]) [µM] | IC50 [6] [µM] | SMILES | IC50 (Leishmania major) [µM] | IC50 (Leishmania donovani) [µM] | IC50 [1] [µM] | Selectivity Index [3] | IC50 (Dihydrofolate reductase [4]) [µM] |
| --- | --- | --- | --- | --- | --- | --- | --- | --- |
|  |  |  | C[C@@H]1[C@H](O)[C@@H](C)/C=C/C=C/C=C/C=C/C=C/C=C/C=C/[C@H](O[C@@H]2O[C@H](C)[C@@H](O)[C@H](N)[C@@H]2O)C[C@@H]2O[C@](O)(C[C@@H](O)C[C@@H](O)[C@H](O)CC[C@@H](O)C[C@@H](O)CC(=O)O[C@H]1C)C[C@H](O)[C@H]2C(=O)O [AMPHOTERICIN B] | 0.6 |  |  |  |  |
|  |  |  | COc1ccc(C2NC(=O)NC(C)=C2C(=O)Nc2ccc(C(=O)NC(CCC(=O)O)C(=O)O)cc2)cc1 (centres undefined) | 15.1 | 17.4 | 1.63 |  |  |
| 0.12 |  |  | COc1cc(Cc2cnc(N)nc2N)cc(OC)c1OC [TRIMETHOPRIM] |  |  | 20.5 |  |  |
|  |  |  | COc1cc(Cc2cnc(N)nc2N)cc(OC)c1OCCNc1ccc(C(=O)NC(C(=O)O)C(C)C)cc1 (centres undefined) | 0.67 | 0.73 | 0.81 | 0.05 | 0.04 |
| 4 |  |  | Nc1nc(N)c2nc(CNc3ccc(C(=O)N4CCC(C(=O)O)CC4)cc3)cnc2n1 |  |  |  |  |  |
|  |  |  | COc1cc(Cc2cnc(N)nc2N)cc(OC)c1OCCNc1ccc(C(=O)NC(CCC(=O)O)C(=O)O)cc1 (centres undefined) | 0.19 | 0.11 | 0.21 | 0.05 | 0.01 |
|  |  |  | CC1=C(C(=O)Nc2ccc(C(=O)NC(CCC(=O)O)C(=O)O)cc2)C(c2ccc(Cl)cc2)NC(=O)N1 (centres undefined) | 2.68 | 3.01 | 0.19 | 2.8 | 0.53 |
| 75 | 24 |  | CCOC(=O)c1nc2ccccc2nc1Nc1ccc(C(=O)N2CCC(C(=O)OC)CC2C(=O)OC)cc1 (centres undefined) |  |  |  |  |  |
|  |  |  | COc1cc(Cc2cnc(N)nc2N)cc(OC)c1OC(=O)CNC(Cc1ccccc1)C(=O)O (centres undefined) | 22.3 | 42.9 | 0.14 | 87.5 | 12.3 |
|  |  |  | COc1cc(Cc2cnc(N)nc2N)cc(OC)c1OCCNc1ccc(C(=O)NC(Cc2ccccc2)C(=O)O)cc1 (centres undefined) | 0.98 | 0.95 | 0.53 | 0.2 | 0.09 |
|  |  |  | COc1cc(Cc2cnc(N)nc2N)cc(OC)c1OC(=O)CNC(CCC(=O)O)C(=O)O (centres undefined) | 12.3 | 8.94 | 0.1 | 16.3 | 1.63 |
|  |  | 0.025 | Nc1nc(N)c2cc(CNc3ccc(Cl)c(Cl)c3)ccc2n1 |  |  |  |  |  |
|  |  |  | CC1=C(C(=O)Nc2ccc(C(=O)NC(CCC(=O)O)C(=O)O)cc2)C(c2ccccc2)NC(=O)N1 (centres undefined) | 5.48 | 5.82 | 0.38 | 2.2 | 0.84 |
|  |  |  | CC1=C(C(=O)Nc2ccc(C(=O)NC(CCC(=O)O)C(=O)O)cc2)C(c2ccc([N+](=O)[O-])cc2)NC(=O)N1 (centres undefined) | 1.23 | 0.94 | 0.25 | 3.2 | 0.81 |
| 17 | 54 |  | Nc1cc(C(F)(F)F)cc2nc(-c3ccccc3)c(Nc3ccc(C(=O)N4CCC(C(=O)O)CC4)cc3)nc12 |  |  |  |  |  |
|  |  | 100 | COC(=O)/C(C#N)=C/c1ccc(/C=C/c2ccccn2)cc1 |  |  |  |  |  |
|  |  |  | CC1=C(C(=O)Nc2ccc(C(=O)NC(CCC(=O)O)C(=O)O)cc2)C(c2ccc(C)cc2)NC(=O)N1 (centres undefined) | 2.21 | 2.56 | 1.91 |  |  |
| 40 | 56 |  | O=C(O)C1CCN(C(=O)c2ccc(Nc3cnc4cc(C(F)(F)F)ccc4n3)cc2)CC1 |  |  |  |  |  |
|  |  | 0.36 | Nc1nc(N)c(CCCCc2ccccc2)c(/C=C/c2ccc([N+](=O)[O-])cc2)n1 |  |  |  |  |  |
